Each structure is given as a SMILES string.

The GI50 is the concentration at which growth is held to half of that of the control. A higher GI50 goes with lower sensitivity of the cells.

What all share (type): functional
Test [1] has as its system HBL-100. Description: Antiproliferative activity against human HBL100 cells after 48 hrs by SRB assay. To be noted: HBL-100, 48 h. Summed up:
(§1)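 Cells grown in RPMI 1640 with 5% heat-inactivated FCS and 2 mM L-glutamine. Seeded per well at 20,000 (WiDr), 15,000 (T-47D) or 10,000 (HeLa, SW1573, HBL-100). Dosing started the day after plating, in triplicate at 1–100 µM, with 0.25% DMSO as the vehicle control. After 48 h, TCA fixation, SRB staining and OD at 492 nm. Percentage growth calculated against untreated cells from OD at T0 and end, using NCI formulas.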

Test [2] has as its system WiDr. The test is described as follows: Antiproliferative activity against human WiDr cells after 48 hrs by SRB assay. Summed up: as §1
For orientation: Sulforhodamine B stains cellular protein and so reports cell mass.

In test [3] the test system is T47D. Description: Antiproliferative activity against human T47D cells after 48 hrs by SRB assay. Summed up:
as §1

Test [4] concerns HeLa. Description: Antiproliferative activity against human HeLa cells after 48 hrs by SRB assay. Summed up:
as §1

In test [5] the test system is SW1573. Description: Antiproliferative activity against human SW1573 cells after 48 hrs by SRB assay. Conditions: SW1573, 48 h. In outline:
as §1

Consider `CC1=CC[C@H]2C(C)(C)CCC[C@]2(C)[C@@]12CC[C@@](C)(CC(=O)N(Cc1ccccc1)C(C)(C)C(=O)Nc1c(C)cccc1C)O2`, for which the GI50 worked out at 8.9 µM in test [1]; 38 µM in test [2]; 31 µM in test [3]; 11 µM in test [4]; 5.1 µM in test [5].
The corresponding values for `C#CCNC(=O)OCC[C@]1(C)CC[C@@]2(O1)C(C)=CC[C@H]1C(C)(C)CCC[C@@]12C` are 14 µM, 12 µM, 16 µM, 14 µM and 13 µM.
Consider `CC1=CC[C@H]2C(C)(C)CCC[C@]2(C)[C@@]12CC[C@@](C)(CC(=O)N(Cc1ccccc1)C(C)(C)C(=O)NC(C)(C)C)O2`, for which the GI50 in test [1] worked out at 4.6 µM; in test [2], 12 µM; in test [3], 3.9 µM; in test [4], 5.3 µM; in test [5], 11 µM.
The corresponding values for `COC(=O)C[C@]1(C)CC[C@@]2(O1)C(C)=CC[C@H]1C(C)(C)CCC[C@@]12C` are 17 µM, 23 µM, 19 µM, 16 µM and 18 µM.
The corresponding values for `CC1=CC[C@H]2C(C)(C)CCC[C@]2(C)[C@@]12CC[C@@](C)(CC(=O)N(Cc1ccccc1)C(C)(C)C(=O)NCCN1CCOCC1)O2` are 16 µM, 12 µM, 19 µM, 18 µM and 16 µM.
The corresponding values for `CC1=CC[C@H]2C(C)(C)CCC[C@]2(C)[C@@]12CC[C@@](C)(CCOC(=O)n1ccnc1)O2` are 16 µM, 13 µM, 17 µM, 18 µM and 17 µM.
For `CCCCNC(=O)C(C)(C)N(Cc1ccccc1)C(=O)C[C@]1(C)CC[C@@]2(O1)C(C)=CC[C@H]1C(C)(C)CCC[C@@]12C`, the GI50 is 1.9 µM in test [1]; 3.1 µM in test [2]; 3 µM in test [3]; 2.9 µM in test [4]; 1.8 µM in test [5].
The corresponding values for `C#CC[C@]1(C)CC[C@@]2(O1)C(C)=CC[C@H]1C(C)(C)CCC[C@@]12C` are 17 µM, 4.8 µM, 28 µM, 16 µM and 15 µM.
With `C#Cc1cccc(-c2cn(CC[C@]3(C)CC[C@@]4(O3)C(C)=CC[C@H]3C(C)(C)CCC[C@@]34C)nn2)c1`, the GI50 in test [1], in test [2], in test [3], in test [4] and in test [5] was more than 100 µM throughout.
`CCCCCCCCCCc1cn(CC[C@]2(C)CC[C@@]3(O2)C(C)=CC[C@H]2C(C)(C)CCC[C@@]23C)nn1`: the concentration for 50% growth inhibition (GI50) amounted to 16 µM in test [1]; 15 µM in test [2]; 44 µM in test [3]; 25 µM in test [4]; 15 µM in test [5].
On to `CCOC(=O)/C(C)=C/C[C@]1(C)CC[C@@]2(O1)C(C)=CC[C@H]1C(C)(C)CCC[C@@]12C`, for which the GI50 in test [1] was determined as 17 µM; in test [2] it was 37 µM; in test [3], 32 µM; in test [4], 18 µM; in test [5], 20 µM.
For the compound `CC1=CC[C@H]2C(C)(C)CCC[C@]2(C)[C@@]12CC[C@@](C)(CCO)O2`, the GI50 in test [1] stood at 17 µM; in test [2], 21 µM; in test [3], 16 µM; in test [4], 17 µM; in test [5] it was 19 µM.
With `CC1=CC[C@H]2C(C)(C)CCC[C@]2(C)[C@@]12CC[C@@](C)(CC(=O)N(Cc1ccccc1)C(C)(C)C(=O)NC(C)(C)C(C)(C)C)O2`, the GI50 was found to be 10 µM in test [1]; 49 µM in test [2]; 40 µM in test [3]; 30 µM in test [4]; 14 µM in test [5].
The corresponding values for `CC1=CC[C@H]2C(C)(C)CC[C@H](O)[C@]2(C)[C@@]12CC[C@@](C)(CC(=O)O)O2` are more than 100 µM, more than 100 µM, more than 100 µM, more than 100 µM and more than 72 µM.
Consider `CC1=CC[C@H]2C(C)(C)CCC[C@]2(C)[C@@]12CC[C@@](C)(C/C=C/CO)O2`, for which the 50% growth inhibitory concentration (GI50) in test [1] was 17 µM; in test [2] it was 17 µM; in test [3], 17 µM; in test [4], 18 µM; in test [5], 17 µM.
`CC1=CC[C@H]2C(C)(C)CCC[C@]2(C)[C@@]12CC[C@@](C)(CCOC(=O)NCCCN(C)C)O2`: the 50% growth inhibitory concentration (GI50) in test [1] is 6.1 µM; in test [2], 1.4 µM; in test [3] it was 4.3 µM; in test [4] it was 7.8 µM; in test [5] it was 8 µM.
Turning to `CC1=CC[C@H]2C(C)(C)CCC[C@]2(C)[C@@]12CC[C@@](C)(CC(=O)N(Cc1ccccc1)C(C)(C)C(=O)NCc1ccccc1)O2`, the GI50 in test [1] came to 0.95 µM; in test [2], 1.8 µM; in test [3], 1.9 µM; in test [4], 1.6 µM; in test [5], 1.2 µM.
For `CC1=CC[C@H]2C(C)(C)CCC[C@]2(C)[C@@]12CC[C@@](C)(C/C=C(\C)CO)O2`, the GI50 in test [1] was 16 µM; in test [2] it was 19 µM; in test [3], 15 µM; in test [4] it was 16 µM; in test [5], 18 µM.
For `CC1=CC[C@H]2C(C)(C)CCC[C@]2(C)[C@@]12CC[C@@](C)(CCn1cc(CCCCc3cn(CC[C@]4(C)CC[C@@]5(O4)C(C)=CC[C@H]4C(C)(C)CCC[C@@]45C)nn3)nn1)O2`, the GI50 in test [1] came out at 2.9 µM; in test [3], 4.3 µM; in test [4] it was 2.7 µM; in test [5] it was 3 µM.
As to `CC1=CC[C@H]2C(C)(C)CCC[C@]2(C)[C@@]12CC[C@@](C)(CCOC(=O)NCc1cn(CC[C@]3(C)CC[C@@]4(O3)C(C)=CC[C@H]3C(C)(C)CCC[C@@]34C)nn1)O2`, the GI50 in test [1], in test [2], in test [3], in test [4] and in test [5] was more than 100 µM in each case.
On to `CC1=CC[C@H]2C(C)(C)CCC[C@]2(C)[C@@]12CC[C@@](C)(CC(=O)O)O2`, for which the 50% growth inhibitory concentration (GI50) in test [1] turned out to be 46 µM; in test [2] it was 57 µM; in test [3], 69 µM; in test [4] it was 60 µM; in test [5] it was 49 µM.
The corresponding values for `CCOC(=O)/C=C/C[C@]1(C)CC[C@@]2(O1)C(C)=CC[C@H]1C(C)(C)CCC[C@@]12C` are 16 µM, 35 µM, 32 µM, 19 µM and 18 µM.
The corresponding values for `CC1=CC[C@H]2C(C)(C)CCC[C@]2(C)[C@@]12CC[C@@](C)(CC=O)O2` are 14 µM, 15 µM, 26 µM, 17 µM and 17 µM.
The corresponding values for `CC1=CC[C@H]2C(C)(C)CCC[C@]2(C)[C@@]12CC[C@@](C)(CCn1cc(COc3cccc(OCc4cn(CC[C@]5(C)CC[C@@]6(O5)C(C)=CC[C@H]5C(C)(C)CCC[C@@]56C)nn4)c3)nn1)O2` are more than 100 µM, more than 100 µM, more than 100 µM, more than 100 µM and more than 100 µM.
With `CC[C@@]1(O)C(=O)OCc2c1cc1n(c2=O)Cc2cc3ccccc3nc2-1` [CAMPTOTHECIN], the GI50 amounted to 0.23 µM in test [1]; 1.8 µM in test [2]; 2 µM in test [3]; 0.6 µM in test [4]; 0.25 µM in test [5].
The corresponding values for `CC1=CC[C@H]2C(C)(C)CCC[C@]2(C)[C@@]12CC[C@@](C)(CCN=[N+]=[N-])O2` are more than 100 µM, more than 100 µM, more than 100 µM, more than 100 µM and more than 100 µM.
The corresponding values for `CC1=CC[C@H]2C(C)(C)CCC[C@]2(C)[C@@]12CC[C@@](C)(CC(=O)N(c1ccccc1)C(C)(C)C(=O)NC(C)(C)C)O2` are 5.4 µM, 6.8 µM, 5.3 µM, 5.7 µM and 5.8 µM.
The corresponding values for `CC1=CC[C@H]2C(C)(C)CCC[C@]2(C)[C@@]12CC[C@@](C)(C[C@@H]1O[C@H]1CO)O2` are 16 µM, 19 µM, 16 µM, 17 µM and 18 µM.
In the case of `CC1=CC[C@H]2C(C)(C)CCC[C@]2(C)[C@@]12CC[C@@](C)(CC(=O)N(Cc1ccccc1)C(C)(C)C(=O)NC1CCCCC1)O2`, the 50% growth inhibitory concentration (GI50) in test [1] stood at 3.7 µM; in test [2], 5.1 µM; in test [3], 4.4 µM; in test [4], 4.7 µM; in test [5] it was 3.6 µM.
On to `CC1=CC[C@H]2C(C)(C)CCC[C@]2(C)[C@@]12CC[C@@](C)(C[C@H]1O[C@@H]1CO)O2`, for which the GI50 in test [1] came out at 16 µM; in test [2], 17 µM; in test [3], 15 µM; in test [4], 17 µM; in test [5] it was 18 µM.
`CC1=CC[C@H]2C(C)(C)CCC[C@]2(C)[C@@]12CC[C@@](C)(CC(=O)N(c1ccccc1)C(C)(C)C(=O)Nc1c(C)cccc1C)O2`: the 50% growth inhibitory concentration (GI50) in test [1] was 8.7 µM; in test [2], 37 µM; in test [3], 21 µM; in test [4], 22 µM; in test [5], 5.9 µM.

Source of the values: ChEMBL document CHEMBL2417382, “Derivatives of grindelic acid: from a non-active natural diterpene to synthetic antitumor derivatives” (2013).
